Data: ChEMBL document CHEMBL3352317, “Protective mechanisms of acacetin against D-galactosamine and lipopolysaccharide-induced fulminant hepatic failure in mice” (J Nat Prod, 2014)
The source made the active and inactive calls. The calls are words filed in the database; no cut-off is given here.

Columns and labels:
Mus musculus [1] = assay: Hepatoprotective effect in GalN/LPS-induced ICR mouse FHF model assessed as survival rate at 100 mg/kg, ip administered 1 hr prior to GalN/LPS challenge measured after 24 hrs; type: functional; details: route intraperitoneal
In short: (§1)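 Male 6-week-old ICR mice (24−26 g), fasted 18 h with water allowed. Vehicle (5% DMSO−saline) or drug suspended in it (25, 50, 100 mg/kg) given ip 1 h before ip GalN (800 mg/kg) plus LPS (40 μg/kg, E. coli O111:B4) in PBS. Survival was monitored over 24 h after the challenge. There were 10 mice per group.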

Mus musculus [2] = assay: Induction of autophagic flux in GalN/LPS-induced ICR mouse FHF model assessed as increase in autophagic vacuoles at 100 mg/kg, ip administered 1 hr prior to GalN/LPS challenge measured after 6 hrs by transmission electron microscopy relative to control; type: functional, organism-based; design: dose 100 mg/kg
In short: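 Mice given 100 mg/kg ip 1 h before GalN (800 mg/kg)/LPS (40 μg/kg); liver fixed at 6 h in 2.5% glutaraldehyde, 1% formaldehyde, 100 mM sodium phosphate pH 7.2; ultrathin 60−70 nm sections counterstained with uranyl acetate and lead citrate, autophagic vacuoles counted by transmission electron microscopy; n = 8−10.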

Mus musculus [3] = assay: Hepatoprotective effect in ip dosed GalN/LPS-induced ICR mouse FHF model assessed as survival rate administered 1 hr prior to GalN/LPS challenge measured up to 24 hrs; type: functional, organism-based; in short: as §1
Mus musculus [4] = assay: Induction of autophagic flux in GalN/LPS-induced ICR mouse FHF model assessed as increase in LC3-2 protein expression at 100 mg/kg, ip administered 1 hr prior to GalN/LPS challenge measured after 6 hrs by Western blotting analysis relative to control; type: functional, organism-based; design: dose 100 mg/kg
In short: (§2)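 Livers from ICR mice given 100 mg/kg ip (5% DMSO−saline) 1 h before GalN 800 mg/kg/LPS 40 μg/kg, harvested at 6 h. Western blot: 20 μg liver homogenate protein (nuclear extracts for NF-κB), 10−17% SDS-PAGE, PVDF, blocked in 5% milk or BSA, primary antibody overnight at 4 °C, ECL detection; phospho versus total MAPKs; n = 8−10.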

Mus musculus [5] = assay: Hepatoprotective effect in GalN/LPS-induced ICR mouse FHF model assessed as reduction in JNK phosphorylation at 100 mg/kg, ip administered 1 hr prior to GalN/LPS challenge measured after 6 hrs by Western blotting analysis relative to control; type: functional, organism-based; design: dose 100 mg/kg; in short: as §2
Mus musculus [6] = assay: Hepatoprotective effect in GalN/LPS-induced ICR mouse FHF model assessed as serum ALT level at 50 mg/kg, ip administered 1 hr prior to GalN/LPS challenge measured after 6 hrs by spectrophotometry (reference value: 618.4 +/- 43.7 U/L); type: functional; details: route intraperitoneal
Mus musculus [7] = assay: Induction of autophagic flux in GalN/LPS-induced ICR mouse FHF model assessed as […] in Beclin-1 protein expression at 100 mg/kg, ip administered 1 hr prior to GalN/LPS challenge measured after 6 hrs by Western blotting analysis relative to control; type: functional, organism-based; design: dose 100 mg/kg; in short: as §2
Mus musculus [8] = assay: Induction of autophagic flux in GalN/LPS-induced ICR mouse FHF model assessed as increase in Atg-7 protein expression at 100 mg/kg, ip administered 1 hr prior to GalN/LPS challenge measured after 6 hrs by Western blotting analysis relative to control; type: functional, organism-based; design: dose 100 mg/kg; in short: as §2
Mus musculus [9] = assay: Induction of autophagic flux in GalN/LPS-induced ICR mouse FHF model assessed as reduction in p62 level at 100 mg/kg, ip administered 1 hr prior to GalN/LPS challenge measured after 6 hrs by Western blotting analysis relative to control; type: functional, organism-based; design: dose 100 mg/kg; in short: as §2
Mus musculus [10] = assay: Effect serum ALT level in ICR mouse at 100 mg/kg, ip by spectrophotometry (reference value: 49.6 +/- 9.9 U/L); type: ADME, organism-based; design: dose 100 mg/kg, route intraperitoneal; details: in vivo
Mus musculus [11] = assay: Effect on liver histology in GalN/LPS-induced ICR mouse FHF model assessed as inhibition of increase in inflammatory cell infiltration at 100 mg/kg, ip administered 1 hr prior to GalN/LPS challenge measured after 6 hrs by hematoxylin/eosin staining-based assay; type: functional, organism-based; design: dose 100 mg/kg
Mus musculus [12] = assay: Hepatoprotective effect in GalN/LPS-induced ICR mouse FHF model assessed as reduction in ERK phosphorylation at 100 mg/kg, ip administered 1 hr prior to GalN/LPS challenge measured after 6 hrs by Western blotting analysis relative to control; type: functional, organism-based; design: dose 100 mg/kg; in short: as §2
Mus musculus [13] = assay: Hepatoprotective effect in GalN/LPS-induced ICR mouse FHF model assessed as serum TNF-alpha level at 100 mg/kg, ip administered 1 hr prior to GalN/LPS challenge measured after 6 hrs by ELISA (reference value: 605.8 +/- 96.8 pg/ml); type: functional; details: route intraperitoneal
Mus musculus [14] = assay: Hepatoprotective effect in GalN/LPS-induced ICR mouse FHF model assessed as serum ALT level at 25 mg/kg, ip administered 1 hr prior to GalN/LPS challenge measured after 6 hrs by spectrophotometry (reference value: 618.4 +/- 43.7 U/L); type: functional; details: route intraperitoneal
Mus musculus [15] = assay: Hepatoprotective effect in GalN/LPS-induced ICR mouse FHF model assessed as reduction in NF-kappaB protein expression at 100 mg/kg, ip administered 1 hr prior to GalN/LPS challenge measured after 6 hrs by Western blotting analysis relative to control; type: functional, organism-based; design: dose 100 mg/kg; in short: as §2
Mus musculus [16] = assay: Effect on liver histology in ICR mouse at 100 mg/kg, ip after 6 hr by hematoxylin/eosin staining-based assay; details: in vivo
Mus musculus [17] = assay: Effect on serum TNF-alpha level in ICR mouse at 100 mg/kg, ip by ELISA (reference value: 14.1 +/- 1.1 pg/ml); type: ADME, organism-based; design: dose 100 mg/kg, route intraperitoneal; details: in vivo
Mus musculus [18] = assay: Induction of autophagic flux in GalN/LPS-induced ICR mouse FHF model assessed as increase in Atg-5 protein expression at 100 mg/kg, ip administered 1 hr prior to GalN/LPS challenge measured after 6 hrs by Western blotting analysis relative to control; type: functional, organism-based; design: dose 100 mg/kg; in short: as §2
Mus musculus [19] = assay: Effect on serum IL-6 level in ICR mouse at 100 mg/kg, ip by ELISA (reference value: 96.7 +/- 4.9 pg/ml); type: ADME, organism-based; design: dose 100 mg/kg, route intraperitoneal; details: in vivo
Mus musculus [20] = assay: Hepatoprotective effect in GalN/LPS-induced ICR mouse FHF model assessed as reduction in p38 phosphorylation at 100 mg/kg, ip administered 1 hr prior to GalN/LPS challenge measured after 6 hrs by Western blotting analysis relative to control; type: functional, organism-based; design: dose 100 mg/kg; in short: as §2
Mus musculus [21] = assay: Hepatoprotective effect in GalN/LPS-induced ICR mouse FHF model assessed as reduction in TLR4 protein expression at 100 mg/kg, ip administered 1 hr prior to GalN/LPS challenge measured after 6 hrs by Western blotting analysis relative to control; type: functional, organism-based; design: dose 100 mg/kg; in short: as §2
Mus musculus [22] = assay: Toxicity in ICR mouse at 100 mg/kg, ip; type: organism-based; design: dose 100 mg/kg, route intraperitoneal; details: in vivo
Mus musculus [23] = assay: Effect on liver histology in GalN/LPS-induced ICR mouse FHF model assessed as inhibition of hepatocellular necrosis at 100 mg/kg, ip administered 1 hr prior to GalN/LPS challenge measured after 6 hrs by hematoxylin/eosin staining-based assay; type: functional, organism-based; design: dose 100 mg/kg
Hepatocyte = assay: Hepatoprotective effect in primary hepatocytes (unknown origin); type: functional, cell-based
Mus musculus [24] = assay: Hepatoprotective effect in GalN/LPS-induced ICR mouse FHF model assessed as serum TNF-alpha level at 100 mg/kg, ip administered 1 hr prior to GalN/LPS challenge measured after 6 hrs by ELISA (reference value: 78.9 +/- 14.9 pg/ml); type: functional; details: route intraperitoneal
Mus musculus [25] = assay: Hepatoprotective effect in GalN/LPS-induced ICR mouse FHF model assessed as serum ALT level at 100 mg/kg, ip administered 1 hr prior to GalN/LPS challenge measured after 6 hrs by spectrophotometry (reference value: 618.4 +/- 43.7 U/L); type: functional; details: route intraperitoneal
Mus musculus [26] = assay: Effect on liver histology in GalN/LPS-induced ICR mouse FHF model assessed as inhibition of multiple areas of portal inflammation at 100 mg/kg, ip administered 1 hr prior to GalN/LPS challenge measured after 6 hrs by hematoxylin/eosin staining-based assay; type: functional, organism-based; design: dose 100 mg/kg

## COc1ccc(-c2cc(=O)c3c(O)cc(O)cc3o2)cc1 [ACACETIN]
Mus musculus [1]
  survival at 100 mg/kg: 80%
Mus musculus [2]
  Activity: Active
Mus musculus [3]
  Survival: Dose-dependent effect
Mus musculus [4]
  Activity: Active
Mus musculus [5]
  Activity: Active
Mus musculus [6]
  Activity: 395.6 U/L
Mus musculus [7]
  Activity: inactive
Mus musculus [8]
  Activity: Active
Mus musculus [9]
  Activity: Active
Mus musculus [10]
  Activity: 64.4 U/L
Mus musculus [11]
  Activity: Active
Mus musculus [12]
  Activity: Active
Mus musculus [13]
  Activity: 27.4 pg/mL
Mus musculus [14]
  Activity: 520.1 U/L
Mus musculus [15]
  Activity: Active
Mus musculus [16]
  Activity: Non-toxic
Mus musculus [17]
  Activity: 13.1 pg/mL
Mus musculus [18]
  Activity: Active
Mus musculus [19]
  Activity: 131 pg/mL
Mus musculus [20]
  Activity: Active
Mus musculus [21]
  Activity: Active
Mus musculus [22]
  Activity: Non-toxic
Mus musculus [23]
  Activity: Active
Hepatocyte
  Activity: Active
Mus musculus [24]
  Activity: 27.4 pg/mL
Mus musculus [25]
  Activity: 361.3 U/L
Mus musculus [26]
  Activity: Active
